Assay results collected from several papers.
Compare with care: the assays were run in different laboratories.
Target: cAMP-dependent protein kinase catalytic subunit alpha (PRKACA, Homo sapiens, UniProt P17612)

SMILES	effect on	mode	technique	tested at	pH	endpoint	value
Cn1cc(-c2cc(F)cc(N3CCn4c(cc5c4CCCC5)C3=O)c2CO)cc(Nc2ccc(N3CCN(C4COC4)CC3)cn2)c1=O	enzyme activity	inhibitor		0.1 µM		inhibition	6%
O=c1[nH]c2ccccc2n1C1CCN(Cc2ccc(-c3[nH]c4cc5ncnc5cc4nc3-c3ccccc3)cc2)CC1	cell-free assay			0.5 µM		remaining signal	106%
C#Cc1n[nH]c2c(-c3cn(C(C)c4ccccn4)c(=O)[nH]c3=O)cc(F)cc12 (stereo not shown)	enzyme activity	inhibitor		1 µM		inhibition	15.6%
COc1ncccc1-c1cnn2ccc(N3CCN(C(=O)OC(C)C)CC3)nc12	binding		competition with immobilised ligand	1 µM		remaining binding	66%
Nc1ncnc2c1ncn2[C@@H]1O[C@H](COP(=O)(O)OP(=O)(O)OP(=O)(O)O)[C@@H](O)[C@H]1O	enzyme activity	substrate			pH 7.4	Km	16.9 µM
Nc1ncc(-c2nc(N3CCOCC3)nc(N3CCOCC3)n2)c(C(F)F)n1	binding		competition with immobilised ligand	10 µM		remaining binding	85%
Cc1nn(C)cc1-c1nc2c(N3CCN(Cc4ccc(Cl)cc4)CC3)c(Cl)cnc2[nH]1	binding		competition with immobilised ligand	1 µM		remaining binding	57%
C#Cc1n[nH]c2c(-c3cn([C@@H](C)c4ccccc4)c(=O)[nH]c3=O)cc(F)cc12	enzyme activity	inhibitor		0.1 µM		inhibition	0%
Cn1cc(-c2cccc(N3CCc4c(sc5c4CC(C)(C)C5)C3=O)c2CO)cc(Nc2ccncn2)c1=O	enzyme activity	inhibitor		1 µM		inhibition	-3%
Cn1cncc1[C@@](O)(COc1ccc(C#N)cc1-c1ccc(OC(F)(F)F)cc1)c1ccc(C#N)cc1	cell-free assay		competition with immobilised ligand	1 µM		remaining binding	94%
